Tests used:
[1] = molecular target: D(2) dopamine receptor (Rattus norvegicus) (UniProt P61169); assay: Binding affinity at dopamine receptor D2 from rat by spiropiperidone displacement.
Procedure, shortened: (§1)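 D2 receptor binding was read as % displacement of spiropiperidone, with test compound at 1000 nM unless stated otherwise. IC50 values used at least five concentrations per compound in triplicate. Each value is the mean of two replicate experiments differing by 5% or less.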

Mus musculus [2] = assay: Antagonism of apomorphine induced climbing was determined in female swiss -Wbster mice after (ip) administration of 80 mg/kg; type: functional
Procedure, shortened: (§2)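 Female Swiss-Webster mice (about 20 g) were fasted about 24 h, then given test compound or vehicle ip or po (N = 20 per group). Vehicle was 0.5% w/w hydroxypropylmethylcellulose with 0.1% w/w Tween 80 in water. After 30 min, mice received apomorphine HCl 1.25 mg/kg sc. At 13 min, each mouse was watched for 1 min; score was mean of highest and lowest rung of 27. Groups were compared with vehicle by Student's t-test.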

Mus musculus [3] = assay: Antagonism of apomorphine induced swimming was determined in female swiss -Wbster mice after (ip) administration of 80 mg/kg; type: functional
Mus musculus [4] = assay: Antagonism of apomorphine induced climbing was determined in female swiss -Wbster mice after (ip) administration of 40 mg/kg; type: functional; procedure, shortened: as §2
Mus musculus [5] = assay: Antagonism of apomorphine induced swimming was determined in female swiss -Wbster mice after (ip) administration of 40 mg/kg; type: functional
[6] = Number of animals showing dyskinesias was determined in haloperidol sensitized 4 cebus monkeys after (po) administration of 40 mg/kg; type: functional
Procedure, shortened: (§3)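 Adult female and male Cebus monkeys sensitized with oral haloperidol 1 mg/kg once per week until dyskinetic reactions occurred. Test drug given orally (2 mL/kg) in 0.5% w/w hydroxypropylmethylcellulose with 0.1% w/w Tween 80 in distilled water, at least 2 weeks between treatments. Two observers watched continuously for 6-7 h, recording reaction type and severity every 30 min. Score is monkeys with dyskinesias/monkeys tested.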

[7] = Number of animals showing dyskinesias was determined in haloperidol sensitized 13 cebus monkeys after (po) administration of 10 mg/kg; type: functional
Procedure, shortened: (§4)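 Adult male and female Cebus monkeys sensitized with haloperidol 1 mg/kg po weekly until dyskinetic reactions appeared. Drug given orally (2 mL/kg) in 0.5% w/w hydroxypropylmethylcellulose with 0.1% w/w Tween 80, at least 2 weeks between treatments. Two observers watched continuously for 6–7 h, logging reaction type and severity every 30 min. Score is the number of monkeys with dyskinesias over the number tested.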

Mus musculus [8] = assay: Antagonism of apomorphine induced climbing was determined in female swiss -Wbster mice after (ip) administration of 20 mg/kg; type: functional; procedure, shortened: as §2
Mus musculus [9] = assay: Antagonism of apomorphine induced climbing was determined in female swiss -Wbster mice after (po) administration of 40 mg/kg; type: functional; procedure, shortened: as §2
Mus musculus [10] = assay: Antagonism of apomorphine induced climbing was determined in female swiss -Wbster mice after (po) administration of 80 mg/kg; type: functional; procedure, shortened: as §2
Mus musculus [11] = assay: Antagonism of apomorphine induced climbing was determined in female swiss -Wbster mice after (po) administration of 20 mg/kg; type: functional; procedure, shortened: as §2
[12] = Number of animals showing dyskinesias was determined in haloperidol sensitized 13 cebus monkeys after (po) administration of 20 mg/kg; type: functional; procedure, shortened: as §4
Mus musculus [13] = assay: Antagonism of apomorphine induced swimming was determined in female swiss -Wbster mice after (po) administration of 10 mg/kg; type: functional
Mus musculus [14] = assay: Antagonism of apomorphine induced swimming was determined in female swiss -Wbster mice after (po) administration of 40 mg/kg; type: functional
Mus musculus [15] = assay: Antagonism of apomorphine induced swimming was determined in female swiss -Wbster mice after (po) administration of 80 mg/kg; type: functional
Mus musculus [16] = assay: Antagonism of apomorphine induced swimming was determined in female swiss -Wbster mice after (po) administration of 20 mg/kg; type: functional
Mus musculus [17] = assay: Antagonism of apomorphine induced swimming was determined in female swiss -Webster mice after (ip) administration of 80 mg/kg; type: functional
Mus musculus [18] = assay: Antagonism of apomorphine induced climbing was determined in female swiss -Webster mice after (ip) administration of 80 mg/kg; type: functional; procedure, shortened: as §2
D(2) dopamine receptor = D(2) dopamine receptor (Rattus norvegicus, UniProt P61169); assay: Inhibition of spiropiperidone binding at dopamine receptor D2 of rat.
Chain of D(2) dopamine receptor (P61169 whole entry): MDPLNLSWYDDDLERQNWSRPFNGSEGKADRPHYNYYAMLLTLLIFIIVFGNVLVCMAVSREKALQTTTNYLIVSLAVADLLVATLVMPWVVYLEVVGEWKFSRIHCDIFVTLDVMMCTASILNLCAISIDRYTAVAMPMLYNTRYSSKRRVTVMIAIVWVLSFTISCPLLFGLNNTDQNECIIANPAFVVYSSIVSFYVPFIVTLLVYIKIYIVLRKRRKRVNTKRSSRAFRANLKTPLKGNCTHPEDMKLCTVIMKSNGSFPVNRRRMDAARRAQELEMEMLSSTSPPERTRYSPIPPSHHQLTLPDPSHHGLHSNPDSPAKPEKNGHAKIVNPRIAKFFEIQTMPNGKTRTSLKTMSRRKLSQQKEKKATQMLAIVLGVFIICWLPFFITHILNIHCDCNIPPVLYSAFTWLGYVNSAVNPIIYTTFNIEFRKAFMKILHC

[19] = Number of animals showing dyskinesias was determined in haloperidol sensitized 2 cebus monkeys after (po) administration of 20 mg/kg; type: functional; procedure, shortened: as §3
Mus musculus [20] = assay: Antagonism of apomorphine induced climbing was determined in female swiss -Wbster mice after (ip) administration of 10 mg/kg; type: functional; procedure, shortened: as §2
[21] = Number of animals showing dyskinesias was determined in haloperidol sensitized 12 cebus monkeys after (po) administration of 80 mg/kg; type: functional; procedure, shortened: as §3
Mus musculus [22] = assay: Antagonism of apomorphine induced climbing was determined in female swiss -Webster mice after (ip) administration of 40 mg/kg; type: functional; procedure, shortened: as §2
Mus musculus [23] = assay: Antagonism of apomorphine induced climbing was determined in female swiss -Webster mice after (ip) administration of 2.5 mg/kg; type: functional; procedure, shortened: as §2
Mus musculus [24] = assay: Antagonism of apomorphine induced climbing was determined in female swiss -Webster mice after (po) administration of 20 mg/kg; type: functional; procedure, shortened: as §2
Mus musculus [25] = assay: Antagonism of apomorphine induced climbing was determined in female swiss -Webster mice after (ip) administration of 10 mg/kg; type: functional; procedure, shortened: as §2
Mus musculus [26] = assay: Antagonism of apomorphine induced climbing was determined in female swiss -Webster mice after (ip) administration of 20 mg/kg; type: functional; procedure, shortened: as §2
Mus musculus [27] = assay: Antagonism of apomorphine induced climbing was determined in female swiss -Webster mice after (p.o.) +SKF525A administration of 10 mg/kg; type: functional; conditions: route oral; procedure, shortened: as §2
Mus musculus [28] = assay: Antagonism of apomorphine induced climbing was determined in female swiss -Webster mice after (po) administration of 5 mg/kg; type: functional; procedure, shortened: as §2
Mus musculus [29] = assay: Antagonism of apomorphine induced climbing was determined in female swiss -Webster mice after (p.o.) +SKF525A administration of 20 mg/kg; type: functional; conditions: route oral; procedure, shortened: as §2
Mus musculus [30] = assay: Antagonism of apomorphine induced climbing was determined in female swiss -Webster mice after (p.o.) +SKF525A administration of 5 mg/kg; type: functional; conditions: route oral; procedure, shortened: as §2
Mus musculus [31] = assay: Antagonism of apomorphine induced climbing was determined in female swiss -Webster mice after (ip) administration of 5 mg/kg; type: functional; procedure, shortened: as §2
Mus musculus [32] = assay: Antagonism of apomorphine induced climbing was determined in female swiss -Webster mice after (po) administration of 10 mg/kg; type: functional; procedure, shortened: as §2
Mus musculus [33] = assay: Antagonism of apomorphine induced swimming was determined in female swiss -Webster mice after (ip) administration of 40 mg/kg; type: functional
Mus musculus [34] = assay: Antagonism of apomorphine induced swimming was determined in female swiss -Webster mice after (ip) administration of 20 mg/kg; type: functional
[35] = molecular target: D(2) dopamine receptor (Rattus norvegicus) (UniProt P61169); assay: Inhibitory activity for the displacement of spiropiperidone (1000 nM) from dopamine D2 receptor of rat; procedure, shortened: as §1

Chain of D(2) dopamine receptor (Rattus norvegicus) (P61169 whole entry): as above

Work on `OCCOCCN1CCN(C2=Nc3ccccc3Oc3ccccc32)CC1` yielded a % displacement of spiropiperidone [1] of 16%, an Activity (Mus musculus [2]) of 11 and an Activity (Mus musculus [3]) of 8. It also gave an Activity (Mus musculus [4]) of 17 and an Activity (Mus musculus [5]) of 1.

For `OCCOCCN1CCN(C2=Nc3ccccc3Sc3ccccc32)CC1` [QUETIAPINE], the No of monkeys [6] was 0, the No of monkeys [7] was 1 and the Activity (Mus musculus [8]) was 15. It also gave an Activity (Mus musculus [9]) of 14, an Activity (Mus musculus [10]) of 8 and an Activity (Mus musculus [11]) of 18. It also gave a No of monkeys [12] of 2, an Activity (Mus musculus [2]) of 0 and an Activity (Mus musculus [13]) of 3. For the same molecule, the Activity (Mus musculus [4]) was 2, the Activity (Mus musculus [14]) was 11 and the Activity (Mus musculus [15]) was 18. The Activity (Mus musculus [16]) was 3.

`O=S1(=O)c2ccccc2N=C(N2CCN(CCOCCO)CC2)c2ccccc21` showed an Activity (Mus musculus [17]) of 0 and an Activity (Mus musculus [18]) of 23.

Work on `COCC(CO)N1CCN(C2=Nc3ccccc3Sc3ccccc32)CC1` (configuration not stated) yielded an IC50 (D(2) dopamine receptor) of 1640 nM, an Activity (Mus musculus [17]) of 0 and an Activity (Mus musculus [18]) of 21.

With `OCCOCCN1CCN(C2=Nc3cc(Cl)ccc3Sc3ccccc32)CC1` the No of monkeys [6] was 0, the Activity (Mus musculus [8]) was 12 and the Activity (Mus musculus [9]) was 24. It also gave a No of monkeys [19] of 0, a % displacement of spiropiperidone [1] of 58% and an Activity (Mus musculus [10]) of 16. The Activity (Mus musculus [11]) was 25, the Activity (Mus musculus [2]) was 0 and the Activity (Mus musculus [4]) was 8. It also gave an Activity (Mus musculus [14]) of 1, an Activity (Mus musculus [15]) of 1 and an Activity (Mus musculus [20]) of 20. It also gave a No of monkeys [21] of 0 and an Activity (Mus musculus [16]) of 1.

With `OCCOCCN1CCN(C2=Nc3ccccc3Cc3sccc32)CC1` the Activity (Mus musculus [22]) was 21 and the Activity (Mus musculus [18]) was 7.

Molecule `OCCOCCN1CCN(C2=Nc3cc(Cl)ccc3Cc3sccc32)CC1` has an Activity (Mus musculus [8]) of 1, a No of monkeys [19] of 1 and a % displacement of spiropiperidone [1] of 60%. The Activity (Mus musculus [2]) was 3, the Activity (Mus musculus [4]) was 2 and the Activity (Mus musculus [20]) was 20.

Work on `CN1CCN(C2=Nc3ccccc3Cc3ccccc32)CC1` [PERLAPINE] yielded an Activity (Mus musculus [23]) of 9, an IC50 (D(2) dopamine receptor) of 2700 nM and an Activity (Mus musculus [24]) of 2. For the same molecule, the Activity (Mus musculus [25]) was 7, the Activity (Mus musculus [26]) was 0 and the Activity (Mus musculus [27]) was 20. For the same molecule, the Activity (Mus musculus [28]) was 20, the Activity (Mus musculus [29]) was 16 and the Activity (Mus musculus [30]) was 24. The Activity (Mus musculus [31]) was 9 and the Activity (Mus musculus [32]) was 9.

With `OCC1COCC(CN2CCN(C3=Nc4ccccc4Sc4ccccc43)CC2)O1` (configuration not stated) the Activity (Mus musculus [22]) was 7, the No of monkeys [6] was 4 and the Activity (Mus musculus [33]) was 8. It also gave a % displacement of spiropiperidone [1] of 4%, an Activity (Mus musculus [26]) of 18 and an Activity (Mus musculus [34]) of 0. The Activity (Mus musculus [17]) was 27 and the Activity (Mus musculus [18]) was 0.

`OCCOCCOCCN1CCN(C2=Nc3ccccc3Sc3ccccc32)CC1` showed an Activity (Mus musculus [22]) of 14, an Activity (Mus musculus [33]) of less than 3 and an IC50 (D(2) dopamine receptor) of 1390 nM. It also gave an Activity (Mus musculus [26]) of 20, an Activity (Mus musculus [34]) of 2 and an Activity (Mus musculus [17]) of less than 12. It also gave an Activity (Mus musculus [18]) of less than 3.

`CN1CCN(C2=Nc3cc(Cl)ccc3Oc3ccccc32)CC1` [ISOLOXAPINE] gave an Activity (Mus musculus [22]) of 20, a % displacement of spiropiperidone [1] of 48% and an Activity (Mus musculus [18]) of 14.

With `COCC(COC)N1CCN(C2=Nc3ccccc3Sc3ccccc32)CC1` the inhibition [35] was 4%, the Activity (Mus musculus [17]) was 0 and the Activity (Mus musculus [18]) was 19.

From ChEMBL document CHEMBL1134337, “Behavioral approach to nondyskinetic dopamine antagonists: identification of seroquel” (J Med Chem, 2001)
